Legend:
mTRPC6 mutant ^mE700A = mTRPC6 mutant ^mE700A (Mus musculus, UniProt Q61143, E700A); test: whole-cell patch-clamp, mTRPC6 mutant E700A; format: cell-based; conditions: saturated agonist
Outline: (§1)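 Transiently transfected HEK293 cells expressing mouse or human TRPC6 WT, or sequence-verified mouse point mutants, recorded 24–48 h post-transfection. Conventional whole-cell clamp at −60 mV and 23 °C, gap-free; test compound applied by Y-tube. Pipette: CsCl/HEPES/BAPTA, 400 nM free Ca2+, pH 7.2. Bath: NaCl-based, 2 mM CaCl2, pH 7.4. EC50 from Hill fit of concentration–current data. Mutant screen used current ratios (10/5 μM or 3/1 μM). At least 3 transfection batches.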

hTRPC6 mutant ^hE672C = hTRPC6 mutant ^hE672C (Homo sapiens, UniProt Q9Y210, E672C); test: whole-cell patch-clamp, hTRPC6 mutant E672C; format: cell-based
Sequence of hTRPC6 mutant ^hE672C (Q9Y210 whole entry E672C): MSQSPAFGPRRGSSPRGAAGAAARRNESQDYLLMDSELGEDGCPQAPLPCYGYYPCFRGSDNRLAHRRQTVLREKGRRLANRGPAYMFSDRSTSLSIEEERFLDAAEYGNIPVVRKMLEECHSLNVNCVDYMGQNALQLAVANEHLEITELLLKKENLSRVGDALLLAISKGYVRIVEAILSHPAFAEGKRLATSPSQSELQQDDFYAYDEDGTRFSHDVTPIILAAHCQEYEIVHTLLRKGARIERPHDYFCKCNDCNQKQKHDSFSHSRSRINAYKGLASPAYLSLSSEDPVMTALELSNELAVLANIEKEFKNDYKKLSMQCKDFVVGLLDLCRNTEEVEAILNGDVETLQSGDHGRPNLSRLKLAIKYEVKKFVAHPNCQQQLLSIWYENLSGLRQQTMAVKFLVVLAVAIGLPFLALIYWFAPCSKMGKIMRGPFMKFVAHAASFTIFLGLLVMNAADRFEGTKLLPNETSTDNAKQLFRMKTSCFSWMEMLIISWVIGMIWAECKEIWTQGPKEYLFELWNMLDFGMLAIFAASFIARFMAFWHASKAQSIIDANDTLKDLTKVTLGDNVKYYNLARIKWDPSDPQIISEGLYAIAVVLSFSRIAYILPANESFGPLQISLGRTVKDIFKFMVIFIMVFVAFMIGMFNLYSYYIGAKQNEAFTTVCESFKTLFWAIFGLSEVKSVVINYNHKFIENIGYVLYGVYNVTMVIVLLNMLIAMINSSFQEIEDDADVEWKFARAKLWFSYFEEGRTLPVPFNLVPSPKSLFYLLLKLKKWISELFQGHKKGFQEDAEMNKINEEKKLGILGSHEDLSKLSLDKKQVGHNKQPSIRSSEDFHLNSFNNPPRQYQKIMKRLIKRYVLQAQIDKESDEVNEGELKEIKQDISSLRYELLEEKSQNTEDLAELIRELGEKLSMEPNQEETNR

mTRPC6 mutant ^mW679F = mTRPC6 mutant ^mW679F (Mus musculus, UniProt Q61143, W679F); test: whole-cell patch-clamp, mTRPC6 mutant W679F; format: cell-based; conditions: saturated agonist
Sequence of mTRPC6 mutant ^mW679F (Q61143 whole entry W679F): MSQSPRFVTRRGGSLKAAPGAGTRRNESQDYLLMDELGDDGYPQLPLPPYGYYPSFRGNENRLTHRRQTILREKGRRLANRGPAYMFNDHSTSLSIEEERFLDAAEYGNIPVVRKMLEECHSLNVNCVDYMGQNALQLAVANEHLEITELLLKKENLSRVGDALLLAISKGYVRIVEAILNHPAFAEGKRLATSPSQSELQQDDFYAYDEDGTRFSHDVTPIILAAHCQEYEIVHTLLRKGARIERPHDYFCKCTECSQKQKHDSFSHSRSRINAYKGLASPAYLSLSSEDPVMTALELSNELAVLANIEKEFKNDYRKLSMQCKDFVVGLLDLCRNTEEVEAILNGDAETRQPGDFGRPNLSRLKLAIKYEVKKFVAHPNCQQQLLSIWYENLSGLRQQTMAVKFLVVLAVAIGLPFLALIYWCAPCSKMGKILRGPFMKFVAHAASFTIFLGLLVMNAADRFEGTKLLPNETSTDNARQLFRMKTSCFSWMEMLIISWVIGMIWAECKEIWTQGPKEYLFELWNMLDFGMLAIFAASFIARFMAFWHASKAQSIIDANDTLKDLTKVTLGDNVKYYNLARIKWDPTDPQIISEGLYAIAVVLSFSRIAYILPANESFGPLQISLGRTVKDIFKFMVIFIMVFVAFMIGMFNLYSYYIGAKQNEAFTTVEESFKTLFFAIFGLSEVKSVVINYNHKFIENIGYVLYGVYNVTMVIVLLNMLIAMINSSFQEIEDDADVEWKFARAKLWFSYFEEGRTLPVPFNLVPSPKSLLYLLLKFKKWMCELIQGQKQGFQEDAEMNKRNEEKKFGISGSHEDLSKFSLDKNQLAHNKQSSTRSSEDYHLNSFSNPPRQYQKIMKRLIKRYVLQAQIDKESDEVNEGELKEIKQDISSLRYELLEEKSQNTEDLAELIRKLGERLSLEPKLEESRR
Outline: as §1

mTRPC6 mutant ^mF674A = mTRPC6 mutant ^mF674A (Mus musculus, UniProt Q61143, F674A); test: whole-cell patch-clamp, mTRPC6 mutant F674A; format: cell-based; conditions: saturated agonist
Sequence of mTRPC6 mutant ^mF674A (Q61143 whole entry F674A): as the sequence (Q61143 whole entry W679F) above, with F674A, F679W counted along it
Outline: as §1

hTRPC6 mutant ^hY705W = hTRPC6 mutant ^hY705W (Homo sapiens, UniProt Q9Y210, Y705W); test: whole-cell patch-clamp, hTRPC6 mutant Y705W; format: cell-based
Sequence of hTRPC6 mutant ^hY705W (Q9Y210 whole entry Y705W): as the sequence (Q9Y210 whole entry E672C) above, with C672E, Y705W counted along it

mTRPC6 mutant ^mW679A = mTRPC6 mutant ^mW679A (Mus musculus, UniProt Q61143, W679A); test: whole-cell patch-clamp, mTRPC6 mutant W679A; format: cell-based; conditions: saturated agonist
Sequence of mTRPC6 mutant ^mW679A (Q61143 whole entry W679A): as the sequence (Q61143 whole entry W679F) above, with F679A counted along it
Outline: as §1

mTRPC6 mutant ^mV687L = test: whole-cell patch-clamp, mTRPC6 mutant V687L; format: cell-based, mouse; conditions: ^mV687L (S3 pocket)
Outline: as §1

mTRPC6 mutant ^mR463K = test: whole-cell patch-clamp, mTRPC6 mutant R463K; format: cell-based, mouse; conditions: ^mR463K (S1 pocket)
Outline: as §1

mTRPC6 mutant ^mN701A = mTRPC6 mutant ^mN701A (Mus musculus, UniProt Q61143, N701A); test: whole-cell patch-clamp, mTRPC6 mutant N701A; format: cell-based; conditions: saturated agonist
Sequence of mTRPC6 mutant ^mN701A (Q61143 whole entry N701A): as the sequence (Q61143 whole entry W679F) above, with F679W, N701A counted along it
Outline: as §1

mTRPC6 mutant ^mY704A = mTRPC6 mutant ^mY704A (Mus musculus, UniProt Q61143, Y704A); test: whole-cell patch-clamp, mTRPC6 mutant Y704A; format: cell-based; conditions: saturated agonist
Sequence of mTRPC6 mutant ^mY704A (Q61143 whole entry Y704A): as the sequence (Q61143 whole entry W679F) above, with F679W, Y704A counted along it
Outline: as §1

mTRPC6 mutant ^mK675R = mTRPC6 mutant ^mK675R (Mus musculus, UniProt Q61143, K675R); test: whole-cell patch-clamp, mTRPC6 mutant K675R; format: cell-based
Sequence of mTRPC6 mutant ^mK675R (Q61143 whole entry K675R): as the sequence (Q61143 whole entry W679F) above, with K675R, F679W counted along it
Outline: as §1

TRPC6 = target: T1, TRPC6 (Mus musculus, UniProt Q61143); test: macro-patch recordings in outside-out and inside-out configurations; format: cell-based
T1 sequence (Q61143 1-930): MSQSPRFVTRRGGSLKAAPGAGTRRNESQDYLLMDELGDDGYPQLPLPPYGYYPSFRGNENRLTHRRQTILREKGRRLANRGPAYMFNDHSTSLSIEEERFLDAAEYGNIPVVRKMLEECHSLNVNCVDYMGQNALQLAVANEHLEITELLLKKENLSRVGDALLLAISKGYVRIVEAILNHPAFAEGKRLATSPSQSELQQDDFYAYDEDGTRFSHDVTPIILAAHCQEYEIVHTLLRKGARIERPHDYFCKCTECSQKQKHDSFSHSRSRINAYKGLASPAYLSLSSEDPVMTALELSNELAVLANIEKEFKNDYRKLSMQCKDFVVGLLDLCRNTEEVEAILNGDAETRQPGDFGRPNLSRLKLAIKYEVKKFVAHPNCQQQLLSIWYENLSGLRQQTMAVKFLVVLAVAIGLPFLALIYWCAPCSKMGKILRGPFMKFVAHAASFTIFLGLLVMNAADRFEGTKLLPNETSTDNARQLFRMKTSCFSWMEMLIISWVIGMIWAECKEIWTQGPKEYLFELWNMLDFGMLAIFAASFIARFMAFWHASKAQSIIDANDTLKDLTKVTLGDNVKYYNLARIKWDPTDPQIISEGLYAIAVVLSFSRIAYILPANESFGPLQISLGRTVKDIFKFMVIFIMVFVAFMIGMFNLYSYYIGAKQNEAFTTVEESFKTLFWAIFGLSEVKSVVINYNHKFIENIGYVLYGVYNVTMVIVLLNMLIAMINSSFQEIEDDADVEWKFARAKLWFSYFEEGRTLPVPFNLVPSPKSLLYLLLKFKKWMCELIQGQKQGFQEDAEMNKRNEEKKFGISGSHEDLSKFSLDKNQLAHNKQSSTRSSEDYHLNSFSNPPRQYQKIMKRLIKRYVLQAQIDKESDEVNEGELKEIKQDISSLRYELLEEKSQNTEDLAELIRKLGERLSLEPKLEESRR
Outline: (§2)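 Excised outside-out or inside-out patches (macro-patch or single-channel) from transfected HEK293 cells, 24–48 h post-transfection, 23 °C. Polished borosilicate pipettes of 8–12 MΩ; holding potential −60 mV. Same solutions as whole-cell recordings (CsCl-based internal, 400 nM free Ca2+, pH 7.2; NaCl-based external, pH 7.4). Sampled at 50 kHz, 2 kHz filter, low-pass 300 Hz; unitary current and conductance measured.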

hTRPC6 mutant ^hN702Q = hTRPC6 mutant ^hN702Q (Homo sapiens, UniProt Q9Y210, N702Q); test: whole-cell patch-clamp, hTRPC6 mutant N702Q; format: cell-based
Sequence of hTRPC6 mutant ^hN702Q (Q9Y210 whole entry N702Q): as the sequence (Q9Y210 whole entry E672C) above, with C672E, N702Q counted along it

mTRPC6^W679F = mTRPC6^W679F (Mus musculus, UniProt Q61143, W679F); test: single-channel outside-out recording, mTRPC6 W679F; format: cell-based; conditions: 100 μM agonist, −60 mV
Sequence of mTRPC6^W679F (Q61143 whole entry W679F): as the sequence (Q61143 whole entry W679F) above
Outline: as §2

hTRPC6 mutant ^hK676R = hTRPC6 mutant ^hK676R (Homo sapiens, UniProt Q9Y210, K676R); test: whole-cell patch-clamp, hTRPC6 mutant K676R; format: cell-based
Sequence of hTRPC6 mutant ^hK676R (Q9Y210 whole entry K676R): as the sequence (Q9Y210 whole entry E672C) above, with C672E, K676R counted along it

Sequence of mTRPC6 mutant ^mE700A (Q61143 whole entry E700A): as the sequence (Q61143 whole entry W679F) above, with F679W, E700A counted along it

CCOC(=O)N1CCC(c2cc(O)n3nc(C)c(-c4ccc(F)cc4)c3n2)CC1 [M085, Ethyl 4-(3-(4-fluorophenyl)-7-hydroxy-2-methylpyrazolo[1,5-a]pyrimidin-5-yl)piperidine-1-carboxylate]
agonist-induced current (mTRPC6 mutant ^mE700A): disappearance
EC50 (hTRPC6 mutant ^hE672C): 50.2 ± 6.65 µM
agonist-induced current (channel function) (mTRPC6 mutant ^mW679F): complete loss of function
agonist-induced current (mTRPC6 mutant ^mF674A): disappearance
EC50 (hTRPC6 mutant ^hY705W): 35.3 ± 6.15 µM
agonist-induced current (mTRPC6 mutant ^mW679A): disappearance
ratio of M085 activation current I10 μM/I5 μM (mTRPC6 mutant ^mV687L): 1.13 ± 0.26
ratio of M085 activation current I10 μM/I5 μM (mTRPC6 mutant ^mR463K): 1.54 ± 0.17
agonist-induced current (mTRPC6 mutant ^mN701A): disappearance
agonist-induced current (mTRPC6 mutant ^mY704A): disappearance
EC50 (mTRPC6 mutant ^mK675R): 6.9 ± 2.36 µM
Imax (maximal current density) (mTRPC6 mutant ^mK675R; ^mK675R, 100 μM agonist): 8.26 ± 0.62 pA/pF
current in inside-out configuration (TRPC6; 100 μM agonist, inside-out macro-patch): no currents were recorded
current in outside-out configuration (TRPC6; 100 μM agonist, outside-out macro-patch): could be recorded
cell membrane permeability (TRPC6; implied from inside-out/outside-out recordings): relatively low
EC50 (hTRPC6 mutant ^hN702Q): 54.5 ± 6.53 µM
unit current (mTRPC6^W679F): did not record unit currents
EC50 (hTRPC6 mutant ^hK676R): 44 ± 5.75 µM
